Source: ChEMBL document CHEMBL5329185, “Structure-activity relationship studies on vitamin D-based selective SREBP/SCAP inhibitor KK-052” (RSC Med Chem, 2023)
Active and inactive are the calls of the source. No cut-off for these calls is given here.

Key:
[1] = Inhibition of SREBP/SCAP (unknown origin) transfected with CHO-K1 cells cotransfected with pSRE-Luc/pAC-beta-gal measured after 24 hrs by Steady-Glo luciferase assay; assay type: cell-based; conditions: CHO-K1, 24 h
Procedure, shortened: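 IC50 taken from a dose-response in CHO-K1 cells transfected with an SRE-driven luciferase reporter. Cells were treated with various compound concentrations in lipid-free medium. Luciferase read-out, mean ± SD.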

CHO-K1 [2] = test: Downregulation of SCAP protein level in CHO-K1 cells harbouring FLAG-SCAP (1 to 767 residues) at 15 uM measured after 24 hrs by Western blot analysis; assay type: functional, cell-based; conditions: Cricetulus griseus
Procedure, shortened: (§1)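 Wild-type CHO-K1 cells or CHO-K1 cells overexpressing FLAG-SCAP(1–767) held in lipid-free medium with 15 μM compound for 24 h. Lysis in RIPA with protease inhibitors, 20 000g spin, BCA protein assay, SDS-PAGE and immunoblot. Endogenous SCAP probed with anti-hamster SCAP, the overexpressed form with anti-FLAG M2, actin as loading control. HRP chemiluminescence detection.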

CHO-K1 [3] = test: Downregulation of SCAP protein level in wild type CHO-K1 cells at 15 uM measured after 24 hrs by Western blot analysis; assay type: functional, cell-based; conditions: Cricetulus griseus; procedure, shortened: as §1
[4] = target: T1, Vitamin D3 receptor (Homo sapiens) (UniProt P11473); test: Activation of VDR (unknown origin) transfected in CHO-K1 cells assessed as luciferase activity at 5 uM measured after 24 hrs by Steady-Glo luciferase assay; assay type: cell-based; conditions: filed as activator
T1 sequence (whole entry): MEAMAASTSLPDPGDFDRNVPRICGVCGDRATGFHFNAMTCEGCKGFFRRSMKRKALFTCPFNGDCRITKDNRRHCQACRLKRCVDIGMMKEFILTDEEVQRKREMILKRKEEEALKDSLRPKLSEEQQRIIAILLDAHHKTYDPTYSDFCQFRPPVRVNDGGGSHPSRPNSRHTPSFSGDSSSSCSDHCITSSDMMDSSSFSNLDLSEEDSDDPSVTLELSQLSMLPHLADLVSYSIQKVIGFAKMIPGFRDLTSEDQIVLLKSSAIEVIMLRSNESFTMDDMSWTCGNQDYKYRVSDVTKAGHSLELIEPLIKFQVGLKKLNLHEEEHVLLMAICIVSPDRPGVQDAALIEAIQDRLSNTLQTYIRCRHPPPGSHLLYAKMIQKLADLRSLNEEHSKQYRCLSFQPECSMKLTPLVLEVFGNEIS
Procedure, shortened: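 CHO-K1 cells transfected with a VDRE-driven luciferase reporter, then treated with compounds at 5 μM in lipid-free medium. 25(OH)D3 run in parallel as control, DMSO as negative control. Luciferase read-out, mean ± SD.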

CHO-K1 [5] = test: Inhibition of SREBP/SCAP (unknown origin) transfected with CHO-K1 cells cotransfected with pSRE-Luc/pAC-beta-gal at 5 uM measured after 24 hrs by Steady-Glo luciferase assay; assay type: cell-based; conditions: Homo sapiens
Procedure, shortened: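 CHO-K1 cells transfected with an SRE-controlled luciferase reporter, exposed to compounds at 5 μM in lipid-free medium. 25(OH)D3 tested alongside as control. Luciferase signal reported as mean ± SD.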

Row | SMILES | IC50 [1] | Activity (CHO-K1 [2]) | Activity (CHO-K1 [3]) | Activity [4] | inhibition (CHO-K1 [5])
1 | C[C@H](CCC(F)(F)C(C)(C)O)[C@H]1CC[C@H]2/C(=C/Cn3nnnc3-c3ccccc3)CCC[C@]12C | 3500 nM | Active | Active |  | 
2 | C[C@H](CCC(F)(F)C(C)(C)O)[C@H]1CC[C@H]2/C(=C/Cn3nnnc3-c3ccc(C(F)(F)F)cc3)CCC[C@]12C |  |  |  | Active | 
3 | Cc1cccc(-c2nnnn2C/C=C2\CCC[C@]3(C)[C@@H]([C@H](C)CCC(F)(F)C(C)(C)O)CC[C@@H]23)c1 | 1400 nM | Active | Active |  | Active
4 | C[C@H](CCC(F)(F)C(C)(C)O)[C@H]1CC[C@H]2/C(=C/Cn3nnc(-c4ccc(Cl)cc4)n3)CCC[C@]12C |  |  |  | Active | 
5 | Cc1ccc(-c2nnn(C/C=C3\CCC[C@]4(C)[C@@H]([C@H](C)CCC(F)(F)C(C)(C)O)CC[C@@H]34)n2)cc1 |  |  |  | Active | 
6 | C[C@H](CCC(F)(F)C(C)(C)O)[C@H]1CC[C@H]2/C(=C/Cn3nnnc3-c3ccc(Cl)cc3)CCC[C@]12C |  |  |  | Active | 
7 | C[C@H](CCC(F)(F)C(C)(C)O)[C@H]1CC[C@H]2/C(=C/Cn3nnc(-c4ccccc4Cl)n3)CCC[C@]12C | 2000 nM | Active | Active |  | Active
8 | C[C@H](CCC(F)(F)C(C)(C)O)[C@H]1CC[C@H]2/C(=C/Cn3nnc(-c4ccc(C(F)(F)F)cc4)n3)CCC[C@]12C |  |  |  | Active | 
9 | Cc1ccc(-c2nnnn2C/C=C2\CCC[C@]3(C)[C@@H]([C@H](C)CCC(F)(F)C(C)(C)O)CC[C@@H]23)cc1 |  |  |  | Active | 
10 | C=C1CC[C@H](O)C/C1=C/C=C1\CCC[C@]2(C)[C@@H]([C@H](C)CCCC(C)(C)O)CC[C@@H]12 |  | Active | Active |  | 
